What all share (format): functional
For test [1], the system named is Enterococcus faecalis. The test is described as follows: Antibacterial activity against Enterococcus faecalis assessed as bacterial growth inhibition by broth microdilution method. The procedure, abridged: (§1)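 MIC values reported in µg/mL, determined by broth microdilution in microdilution plates.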
In test [2] the test system is Staphylococcus aureus. The test can be described thus: Antibacterial activity against methicillin-resistant Staphylococcus aureus assessed as bacterial growth inhibition by broth microdilution method. In outline:
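MIC read by micro broth dilution; values given in μg/mL.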

For test [3], the system named is Escherichia coli. The test can be described thus: Antibacterial activity against Escherichia coli ATCC 25922 assessed as bacterial growth inhibition by broth microdilution method. The procedure, abridged: as §1
For test [4], the system named is Klebsiella pneumoniae. The test can be described thus: Antibacterial activity against Klebsiella pneumonia assessed as bacterial growth inhibition by broth microdilution method. In outline:
as §1

Test [5] has as its system Pseudomonas aeruginosa. The test can be described thus: Antibacterial activity against Pseudomonas aeruginosa ATCC 27853 assessed as bacterial growth inhibition by broth microdilution method. In outline: as §1
In test [6] the test system is Staphylococcus aureus. The test can be described thus: Antibacterial activity against Staphylococcus aureus assessed as bacterial growth inhibition by broth microdilution method. In outline:
as §1

Test [7] deals with Escherichia coli. The test can be described thus: Antibacterial activity against Escherichia coli assessed as bacterial growth inhibition by broth microdilution method. The procedure, abridged:
as §1

Test [8] has as its system Acinetobacter baumannii. The test is described as follows: Antibacterial activity against Acinetobacter baumannii assessed as bacterial growth inhibition by broth microdilution method. In outline:
as §1

Test [9] has as its system Staphylococcus aureus. The test is described as follows: Antibacterial activity against Staphylococcus aureus ATCC 29213 assessed as bacterial growth inhibition by broth microdilution method. The procedure, abridged: as §1
For test [10], the system named is Staphylococcus aureus. The test is described as follows: Antibacterial activity against Staphylococcus aureus ATCC 25923 assessed as bacterial growth inhibition by broth microdilution method. In outline:
as §1

Test [11] concerns Pseudomonas aeruginosa. The test can be described thus: Antibacterial activity against Pseudomonas aeruginosa assessed as bacterial growth inhibition by broth microdilution method. In outline: as §1

In brackets after ≈: the same amount, converted by molar mass.

On to `CC(=O)Nc1ccc(S(=O)(=O)CC(CO)n2cnc(C)c2)cc1` (stereo not drawn), for which the MIC stood at 64 µg/mL (≈ 190 µM) in test [1]; 16 µg/mL (≈ 47.4 µM) in test [2]; 64 µg/mL (≈ 190 µM) in [3]; 32 µg/mL (≈ 94.8 µM) in [4]; 32 µg/mL (≈ 94.8 µM) in [5]; 128 µg/mL (≈ 379 µM) in [6]. The MIC in test [7] worked out at 64 µg/mL (≈ 190 µM); in [8] it was 64 µg/mL (≈ 190 µM); in test [9], 32 µg/mL (≈ 94.8 µM); in [10] it was 64 µg/mL (≈ 190 µM); in test [11], 128 µg/mL (≈ 379 µM).

With `CCc1nccn1C(CO)CS(=O)(=O)c1ccc(N)cc1` (stereo not drawn), the MIC was 16 µg/mL (≈ 51.7 µM) in test [1]; 16 µg/mL (≈ 51.7 µM) in test [2]; 32 µg/mL (≈ 103 µM) in test [3]; 128 µg/mL (≈ 414 µM) in [4]; 32 µg/mL (≈ 103 µM) in test [5]; 64 µg/mL (≈ 207 µM) in test [6]. Further, the MIC in test [7] was found to be 64 µg/mL (≈ 207 µM); in test [8] it was 64 µg/mL (≈ 207 µM); in [9] it was 64 µg/mL (≈ 207 µM); in [10], 64 µg/mL (≈ 207 µM); in test [11], 256 µg/mL (≈ 827 µM).

With `CCCc1nccn1C(CO)CS(=O)(=O)c1ccc(NC(C)=O)cc1` (stereo not drawn), the MIC stood at 16 µg/mL (≈ 43.8 µM) in test [1]; 32 µg/mL (≈ 87.6 µM) in test [2]; 64 µg/mL (≈ 175 µM) in test [3]; 128 µg/mL (≈ 350 µM) in test [4]; 32 µg/mL (≈ 87.6 µM) in test [5]; 32 µg/mL (≈ 87.6 µM) in test [6]. In addition, the MIC in test [7] was 64 µg/mL (≈ 175 µM); in [8], 32 µg/mL (≈ 87.6 µM); in test [9] it was 32 µg/mL (≈ 87.6 µM); in [10] it was 64 µg/mL (≈ 175 µM); in [11], 256 µg/mL (≈ 700 µM).

With `Nc1ccc(S(=O)(=O)CC(CO)n2cnc(Br)c2)cc1` (stereo not drawn), the MIC turned out to be 64 µg/mL (≈ 178 µM) in test [1]; 16 µg/mL (≈ 44.4 µM) in test [2]; 32 µg/mL (≈ 88.8 µM) in test [3]; 256 µg/mL (≈ 711 µM) in test [4]; 32 µg/mL (≈ 88.8 µM) in test [5]; 64 µg/mL (≈ 178 µM) in test [6]. For the same molecule, the MIC in [7] stood at 64 µg/mL (≈ 178 µM); in [8], 64 µg/mL (≈ 178 µM); in test [9], 64 µg/mL (≈ 178 µM); in test [10], 64 µg/mL (≈ 178 µM); in test [11], 256 µg/mL (≈ 711 µM).

Turning to `Cc1nc(I)cn1C(CO)CS(=O)(=O)c1ccc(N)cc1` (stereo not drawn), the MIC in test [1] is 64 µg/mL (≈ 152 µM); in test [2], 32 µg/mL (≈ 76 µM); in test [3], 32 µg/mL (≈ 76 µM); in test [4], 64 µg/mL (≈ 152 µM); in test [5], 32 µg/mL (≈ 76 µM); in [6] it was 64 µg/mL (≈ 152 µM). Besides, the MIC in test [7] stood at 128 µg/mL (≈ 304 µM); in test [8], 32 µg/mL (≈ 76 µM); in [9], 64 µg/mL (≈ 152 µM); in test [10], 64 µg/mL (≈ 152 µM); in test [11] it was 128 µg/mL (≈ 304 µM).

In the case of `CCCc1nccn1C(CO)CS(=O)(=O)c1ccc(N)cc1` (stereo not drawn), the MIC in test [1] is 32 µg/mL (≈ 98.9 µM); in test [2], 8 µg/mL (≈ 24.7 µM); in [3], 64 µg/mL (≈ 198 µM); in test [4], 128 µg/mL (≈ 396 µM); in test [5], 32 µg/mL (≈ 98.9 µM); in test [6], 128 µg/mL (≈ 396 µM). In addition, the MIC in test [7] is 64 µg/mL (≈ 198 µM); in [8], 32 µg/mL (≈ 98.9 µM); in test [9] it was 128 µg/mL (≈ 396 µM); in [10], 64 µg/mL (≈ 198 µM); in test [11] it was 256 µg/mL (≈ 792 µM).

As for `CCc1nc(C)cn1C(CO)CS(=O)(=O)c1ccc(N)cc1` (stereo not drawn), the MIC in test [1] amounted to 16 µg/mL (≈ 49.5 µM); in test [2], 16 µg/mL (≈ 49.5 µM); in test [3] it was 32 µg/mL (≈ 98.9 µM); in [4] it was 128 µg/mL (≈ 396 µM); in test [5], 32 µg/mL (≈ 98.9 µM); in [6] it was 64 µg/mL (≈ 198 µM). The MIC in [7] worked out at 64 µg/mL (≈ 198 µM); in [8], 64 µg/mL (≈ 198 µM); in test [9], 128 µg/mL (≈ 396 µM); in test [10], 64 µg/mL (≈ 198 µM); in [11], 128 µg/mL (≈ 396 µM).

Take `Nc1ccc(S(=O)(=O)CC(CO)n2cnc(I)c2)cc1` (stereo not drawn): the minimal inhibitory concentration (MIC) in test [1] came out at 256 µg/mL (≈ 629 µM); in test [2], 64 µg/mL (≈ 157 µM); in test [3] it was 32 µg/mL (≈ 78.6 µM); in test [4] it was 256 µg/mL (≈ 629 µM); in [5], 32 µg/mL (≈ 78.6 µM); in test [6], 64 µg/mL (≈ 157 µM). For the same molecule, the MIC in test [7] is 64 µg/mL (≈ 157 µM); in test [8] it was 64 µg/mL (≈ 157 µM); in [9], 64 µg/mL (≈ 157 µM); in test [10], 64 µg/mL (≈ 157 µM); in [11], 256 µg/mL (≈ 629 µM).
